The source made the active and inactive calls. The rule behind the calls is not given here.
How the values were obtained:
[1] = molecular target: T1, C3a anaphylatoxin chemotactic receptor (Homo sapiens, UniProt Q16581); experiment: Antagonist activity against C3AR in HMDMs assessed as inhibition of C3a-induced intracellular calcium release by Fluo-3 AM dye based FLIPR assay
T1 sequence (Q16581 whole entry): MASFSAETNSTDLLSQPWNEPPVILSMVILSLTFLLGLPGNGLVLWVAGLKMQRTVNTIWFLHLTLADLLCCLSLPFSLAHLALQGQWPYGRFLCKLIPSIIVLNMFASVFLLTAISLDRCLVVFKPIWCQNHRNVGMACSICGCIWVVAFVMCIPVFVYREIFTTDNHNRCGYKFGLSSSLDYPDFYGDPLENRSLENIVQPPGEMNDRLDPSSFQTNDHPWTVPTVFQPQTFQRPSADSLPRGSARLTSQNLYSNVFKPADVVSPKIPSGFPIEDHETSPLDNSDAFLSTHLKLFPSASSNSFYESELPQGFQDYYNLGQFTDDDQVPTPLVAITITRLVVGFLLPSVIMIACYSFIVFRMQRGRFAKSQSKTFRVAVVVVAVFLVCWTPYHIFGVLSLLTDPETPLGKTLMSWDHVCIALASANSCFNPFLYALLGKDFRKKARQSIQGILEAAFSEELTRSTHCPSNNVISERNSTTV

[2] = molecular target: T1, C3a anaphylatoxin chemotactic receptor; experiment: Displacement of [125I]-C3a from C3AR in HMDMs by scintillation counting method
[3] = molecular target: T2, C3a anaphylatoxin chemotactic receptor (Homo sapiens) (UniProt Q16581)
T2 sequence (whole entry): T1 sequence (Q16581 whole entry)

[4] = molecular target: T2, C3a anaphylatoxin chemotactic receptor (Homo sapiens); remark: listed apart in the source
[5] = molecular target: T2, C3a anaphylatoxin chemotactic receptor (Homo sapiens); experiment: Agonist activity against C3AR in HMDMs assessed as increase in intracellular calcium release up to 100 uM by Fluo-3 AM dye based FLIPR assay; type: functional, cell-based
In short: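 Overnight-plated HMDMs (5 × 10^4/well) loaded with 4 μM Fluo-3 AM for 1 h at 37 °C, washed into HBSS with 2.5 mM probenecid, 20 mM HEPES, pH 7.4; compound range added and Ca2+ fluorescence read ≥60 s (495/520 nm) by FLIPR.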

[6] = molecular target: T1, C3a anaphylatoxin chemotactic receptor; experiment: Agonist activity against C3AR in HMDMs assessed as increase in intracellular calcium release by Fluo-3 AM dye based FLIPR assay relative to 1 uM C3a
[7] = molecular target: T2, C3a anaphylatoxin chemotactic receptor (Homo sapiens); experiment: Agonist activity against C3AR in C3a desensitized HMDMs assessed as increase in intracellular calcium release at 10 uM added 5 mins post C3a-induced desensitization by Fluo-3 AM dye based FLIPR; type: functional, cell-based
In short: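 HMDMs desensitized with 300 nM C3a at t0, then given test agonist at 10 μM; calcium signal monitored on FLIPR after Fluo-3 AM loading (4 μM, 1 h, 37 °C) in HBSS with 2.5 mM probenecid, 20 mM HEPES, pH 7.4; excitation 495, emission 520 nm.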

[8] = molecular target: T2, C3a anaphylatoxin chemotactic receptor (Homo sapiens); experiment: Agonist activity against C3AR in HMDMs assessed as increase in IL-1beta mRNA expression at 300 nM incubated for 30 mins in presence of 30 mins pre-treatment with 10 uM (2-(2,2-Diphenylethoxy)acetyl)-L-arginine by qRT-PCR method
In short: (§1)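 HMDMs seeded at 1 × 10^6 mL−1, adhered overnight, pretreated with C3aR antagonist (10 μM, 30 min), then stimulated 30 min at 0.3 μM. RNA extracted; qRT-PCR normalized to 18S rRNA; fold change relative to untreated control; mean ± SEM, three independent experiments.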

[9] = molecular target: T2, C3a anaphylatoxin chemotactic receptor (Homo sapiens); experiment: Agonist activity against C3AR in HMDMs assessed as increase in CCL3 mRNA expression at 300 nM incubated for 30 mins in presence of 30 mins pre-treatment with 10 uM (2-(2,2-Diphenylethoxy)acetyl)-L-arginine by qRT-PCR method; in short: as §1
[10] = molecular target: T2, C3a anaphylatoxin chemotactic receptor (Homo sapiens); experiment: Agonist activity against C3AR in HMDMs assessed as increase in CCL3 mRNA expression at 300 nM incubated for 30 mins by qRT-PCR method
In short: (§2)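 HMDMs (CSF-differentiated CD14+ blood monocytes, day 7) seeded at 1 × 10^6 mL−1 and adhered overnight, then stimulated 30 min at 0.3 μM. RNA extracted; qRT-PCR normalized to 18S rRNA; fold change relative to untreated control; mean ± SEM of three independent experiments.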

[11] = molecular target: T2, C3a anaphylatoxin chemotactic receptor (Homo sapiens); experiment: Agonist activity against C3AR in HMDMs assessed as increase in TNFalpha mRNA expression at 300 nM incubated for 30 mins in presence of 30 mins pre-treatment with 10 uM (2-(2,2-Diphenylethoxy)acetyl)-L-arginine by qRT-PCR method; in short: as §1
[12] = molecular target: T2, C3a anaphylatoxin chemotactic receptor (Homo sapiens); experiment: Agonist activity against C3AR in HMDMs assessed as increase in IL-1beta mRNA expression at 300 nM incubated for 30 mins by qRT-PCR method; in short: as §2
[13] = molecular target: T3, C5a anaphylatoxin chemotactic receptor 1 (Homo sapiens) (UniProt P21730); experiment: Displacement of [125I]-C5a from C5AR in HMDMs 20 uM by scintillation counting method
T3 sequence (whole entry): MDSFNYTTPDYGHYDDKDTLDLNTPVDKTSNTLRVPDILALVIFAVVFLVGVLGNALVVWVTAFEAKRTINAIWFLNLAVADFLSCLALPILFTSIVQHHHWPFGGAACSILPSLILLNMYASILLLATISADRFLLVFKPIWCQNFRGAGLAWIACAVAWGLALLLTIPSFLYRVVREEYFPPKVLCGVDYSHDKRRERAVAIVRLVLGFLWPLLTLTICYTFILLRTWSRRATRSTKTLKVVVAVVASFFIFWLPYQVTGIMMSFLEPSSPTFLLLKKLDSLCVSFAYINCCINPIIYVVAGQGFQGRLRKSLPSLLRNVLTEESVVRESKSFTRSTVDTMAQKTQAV

[14] = molecular target: T2, C3a anaphylatoxin chemotactic receptor (Homo sapiens); experiment: Agonist activity against C3AR in HMDMs assessed as increase in TNFalpha mRNA expression at 300 nM incubated for 30 mins by qRT-PCR method; in short: as §2

N=C(N)NCCC[C@H](NC(=O)c1nc(C(c2ccccc2)c2ccccc2)no1)C(=O)O
IC50 [1]: 1000 nM | IC50 [2]: 12 nM

Cc1oc(C(c2ccccc2)c2ccccc2)nc1C(=O)N[C@@H](CCCNC(=N)N)C(=O)O
pEC50 [3]: Active | IC50 [2]: 11 nM

N=C(N)NCCC[C@H](NC(=O)c1noc(C(c2ccccc2)c2ccccc2)n1)C(=O)O
IC50 [1]: 1000 nM | IC50 [2]: 54 nM

Cc1nc(C(c2ccccc2)c2ccccc2)n(C)c1C(=O)N[C@@H](CCCNC(=N)N)C(=O)O
pEC50 [3]: inactive | pIC50 [4]: inactive | IC50 [2]: 1140 nM

N=C(N)NCCC[C@H](NC(=O)CSCC(c1ccccc1)c1ccccc1)C(=O)O
Activity [5]: inactive | IC50 [2]: 8 nM

Cc1c(C(=O)N[C@@H](CCCNC(=N)N)C(=O)O)nc(C(c2ccccc2)c2ccccc2)n1C
EC50 [6]: 40 nM | IC50 [2]: 31 nM

N=C(N)NCCC[C@H](NC(=O)c1oc(C(c2ccccc2)c2ccccc2)nc1-c1ccccc1)C(=O)O
IC50 [1]: 2000 nM | IC50 [2]: 110 nM

N=C(N)NCCC[C@H](NC(=O)COCC(c1ccccc1)c1ccccc1)C(=O)O
Activity [5]: inactive | IC50 [1]: 1260 nM | IC50 [2]: 10 nM

N=C(N)NCCC[C@H](NC(=O)c1coc(C(c2ccccc2)c2ccccc2)n1)C(=O)O
IC50 [2]: 19 nM

Cc1[nH]c(C(c2ccccc2)c2ccccc2)nc1C(=O)N[C@@H](CCCNC(=N)N)C(=O)O
Activity [7]: inactive | Activity [8]: inactive | Activity [9]: inactive | EC50 [6]: 25.1 nM | Activity [10]: Active | Activity [11]: inactive | Activity [12]: Active | inhibition [13]: inactive | IC50 [2]: 10 nM | Activity [14]: Active

N=C(N)NCCC[C@H](NC(=O)c1nc(C(c2ccccc2)c2ccccc2)[nH]c1-c1ccccc1)C(=O)O
EC50 [6]: > 31600 nM | IC50 [2]: 87 nM

N=C(N)NCCC[C@H](NC(=O)CCCC(c1ccccc1)c1ccccc1)C(=O)O
Activity [5]: inactive | IC50 [2]: 96 nM

Cc1nc(C(c2ccccc2)c2ccccc2)oc1C(=O)N[C@@H](CCCNC(=N)N)C(=O)O
IC50 [1]: 3980 nM | IC50 [2]: 100 nM

N=C(N)NCCC[C@H](NC(=O)c1nnc(C(c2ccccc2)c2ccccc2)o1)C(=O)O
IC50 [1]: 19000 nM | IC50 [2]: 967 nM

N=C(N)NCCC[C@H](NC(=O)CNCC(c1ccccc1)c1ccccc1)C(=O)O
Activity [5]: inactive | IC50 [2]: 150 nM
